Data set [1] is described as follows: Solubility of the compound in PBS at pH 7.4. The class given is physicochemical.
The test system of another data set is NCI-H460. The data set is described as follows: Antiproliferative activity against human NCI-H460 cells after 72 hrs by MTS assay. Particulars: NCI-H460, 72 h. The class given is functional, cell-based. Summed up: (§1)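 NCI-H460, PC9 or NCI-H1975 cells were grown in RPMI 1640 with 10% FBS at 37 °C and 5% CO2, and used at passages 3–5 from thawing. Exponentially growing cells were seeded at 7000 cells/well. After 24 h the medium was replaced with medium containing a 3-fold serial dilution of compound in DMSO, and cells were incubated 72 h at 37 °C. MTS was added for 2 h and A490 read. Samples were run in triplicate and repeated at least three times.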
A general note: Formazan colour is commonly taken as a measure of viable cells.

For a further data set, the system named is PC-9. The data set is described as follows: Antiproliferative activity against human PC9 cells harboring EGFR exon 19 deletion mutant after 72 hrs by MTS assay. The data set is classed as functional, cell-based. The following applies: PC-9, 72 h. The method, boiled down: as §1
Data set [2] concerns NCI-H1975. Description: Antiproliferative activity against human NCI-H1975 cells harboring EGFR L858R/T790M double mutant after 72 hrs by MTS assay. The data set is classed as functional, cell-based. The following applies: NCI-H1975, 72 h. The method, boiled down: as §1
The subject of another data set is BEAS-2B. Description: Antiproliferative activity against human BEAS2B cells after 72 hrs by MTS assay. The data set is classed as cell-based.
Data set [3] addresses T1, Epidermal growth factor receptor (Homo sapiens, UniProt P00533). Description: Inhibition of wild-type EGFR (unknown origin) using Tyr 4 peptide as substrate in presence of ATP by Z-LYTE kinase assay.
For data set [4], the target named is Epidermal growth factor receptor (Homo sapiens, UniProt P00533, L858R/T790M). Description: Inhibition of EGFR L858R/T790M mutant (unknown origin) using Tyr 4 peptide as substrate in presence of ATP by Z-LYTE kinase assay.
Sequence of Epidermal growth factor receptor (Homo sapiens, UniProt P00533, L858R/T790M) (P00533 25-1210 T790M/L858R limits assumed): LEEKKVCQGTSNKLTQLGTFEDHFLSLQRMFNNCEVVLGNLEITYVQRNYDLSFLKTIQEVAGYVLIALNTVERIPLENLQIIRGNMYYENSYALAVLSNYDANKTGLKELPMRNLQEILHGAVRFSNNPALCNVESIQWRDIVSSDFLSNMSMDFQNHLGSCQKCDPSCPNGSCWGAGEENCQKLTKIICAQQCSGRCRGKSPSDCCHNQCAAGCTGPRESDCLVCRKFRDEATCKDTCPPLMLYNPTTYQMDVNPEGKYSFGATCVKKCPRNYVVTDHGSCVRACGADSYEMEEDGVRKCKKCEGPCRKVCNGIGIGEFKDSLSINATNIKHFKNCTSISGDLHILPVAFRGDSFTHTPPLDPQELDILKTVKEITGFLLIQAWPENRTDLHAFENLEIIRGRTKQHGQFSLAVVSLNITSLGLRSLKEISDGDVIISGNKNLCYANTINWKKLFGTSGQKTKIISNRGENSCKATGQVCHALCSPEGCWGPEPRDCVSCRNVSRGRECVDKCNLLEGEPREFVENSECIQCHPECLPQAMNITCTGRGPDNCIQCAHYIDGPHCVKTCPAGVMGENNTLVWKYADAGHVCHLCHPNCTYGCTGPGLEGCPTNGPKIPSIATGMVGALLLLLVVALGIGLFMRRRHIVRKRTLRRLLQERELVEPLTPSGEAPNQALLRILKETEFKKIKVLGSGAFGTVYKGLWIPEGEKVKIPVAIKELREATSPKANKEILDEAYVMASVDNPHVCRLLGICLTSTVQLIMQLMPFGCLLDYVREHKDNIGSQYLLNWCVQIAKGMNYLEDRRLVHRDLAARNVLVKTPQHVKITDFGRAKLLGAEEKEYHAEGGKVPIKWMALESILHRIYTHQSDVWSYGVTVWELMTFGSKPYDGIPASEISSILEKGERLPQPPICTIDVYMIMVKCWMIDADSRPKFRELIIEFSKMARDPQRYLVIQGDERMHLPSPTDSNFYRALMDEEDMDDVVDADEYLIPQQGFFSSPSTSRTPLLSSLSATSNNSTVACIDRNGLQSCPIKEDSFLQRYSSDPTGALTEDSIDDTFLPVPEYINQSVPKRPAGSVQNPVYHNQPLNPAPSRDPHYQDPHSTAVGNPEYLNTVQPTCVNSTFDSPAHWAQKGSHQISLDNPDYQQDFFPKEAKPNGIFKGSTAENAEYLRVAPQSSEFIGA
The species named for a further data set is Homo sapiens. Description: Selectivity index, ratio of IC50 for wild type EGFR (unknown origin) to IC50 for EGFR L858R/T790M double mutant (unknown origin).
Data set [5] relates to Epidermal growth factor receptor (Homo sapiens), P00533 [L858R,T790M]. Description: Inhibition of EGFR L858R/T790M mutant phosphorylation at Y1086 residue in human H1975 cells up to 1000 nmol/L after 6 hrs by Western blot analysis. The class given is cell-based. Summed up: (§2)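 The buffer was supplemented with protease inhibitor cocktail, 40 mmol/L sodium fluoride and 1 mmol/L sodium orthovanadate. Protein was quantified by BCA before immunoblotting.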
Sequence of Epidermal growth factor receptor (Homo sapiens), P00533 [L858R,T790M] (P00533 whole entry T790M/L858R, looked up): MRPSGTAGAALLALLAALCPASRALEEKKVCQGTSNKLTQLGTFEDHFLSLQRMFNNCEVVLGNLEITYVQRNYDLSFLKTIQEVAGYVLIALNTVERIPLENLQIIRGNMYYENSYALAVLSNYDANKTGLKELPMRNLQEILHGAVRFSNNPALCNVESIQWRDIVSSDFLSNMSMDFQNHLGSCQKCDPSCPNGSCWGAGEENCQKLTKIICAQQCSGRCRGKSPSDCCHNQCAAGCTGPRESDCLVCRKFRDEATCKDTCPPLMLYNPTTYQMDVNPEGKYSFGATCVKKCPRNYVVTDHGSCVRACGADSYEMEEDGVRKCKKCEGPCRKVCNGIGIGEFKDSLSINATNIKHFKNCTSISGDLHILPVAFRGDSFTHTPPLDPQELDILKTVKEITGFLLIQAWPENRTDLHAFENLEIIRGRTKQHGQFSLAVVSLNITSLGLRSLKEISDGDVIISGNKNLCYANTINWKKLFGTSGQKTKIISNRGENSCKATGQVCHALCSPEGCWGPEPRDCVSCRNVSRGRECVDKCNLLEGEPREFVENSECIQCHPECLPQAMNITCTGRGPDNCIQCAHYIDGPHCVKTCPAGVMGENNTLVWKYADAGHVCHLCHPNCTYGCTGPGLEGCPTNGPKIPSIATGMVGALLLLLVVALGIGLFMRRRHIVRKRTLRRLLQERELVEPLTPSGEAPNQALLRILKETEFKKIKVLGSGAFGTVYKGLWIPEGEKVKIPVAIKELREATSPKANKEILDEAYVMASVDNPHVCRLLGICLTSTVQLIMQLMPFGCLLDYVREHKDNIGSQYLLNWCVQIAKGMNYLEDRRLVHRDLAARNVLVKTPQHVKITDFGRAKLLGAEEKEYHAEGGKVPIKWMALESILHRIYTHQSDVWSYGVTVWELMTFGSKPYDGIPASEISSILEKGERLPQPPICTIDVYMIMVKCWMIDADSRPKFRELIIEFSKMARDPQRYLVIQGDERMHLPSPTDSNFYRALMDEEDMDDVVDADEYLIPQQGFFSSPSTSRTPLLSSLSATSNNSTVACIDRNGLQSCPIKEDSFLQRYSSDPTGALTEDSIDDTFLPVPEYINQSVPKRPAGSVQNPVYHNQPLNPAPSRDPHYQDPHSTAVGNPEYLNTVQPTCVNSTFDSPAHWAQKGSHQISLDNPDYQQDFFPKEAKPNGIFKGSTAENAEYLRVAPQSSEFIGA
In general terms: In western blotting, separated proteins are transferred to a membrane and probed.

For data set [6] the test system is unchanged. Description: Inhibition of EGFR L858R/T790M mutant in human H1975 cells assessed as inhibition of ERK phosphorylation at P-p44/42 residue up to 1000 nmol/L after 6 hrs by Western blot analysis. The class given is cell-based. Summed up:
as §2

The test system is the same in data set [7]. Description: Inhibition of EGFR L858R/T790M mutant in human H1975 cells assessed as inhibition of AKT phosphorylation at S473 residue up to 1000 nmol/L after 6 hrs by Western blot analysis. The data set is classed as cell-based. The method, boiled down: as §2
The subject of data set [8] is Epidermal growth factor receptor (Homo sapiens), P00533 [UNDEFINED MUTATION]. Description: Inhibition of EGFR exon 19 deletion mutant phosphorylation at Y1086 residue in human PC9 cells up to 1000 nmol/L after 6 hrs by Western blot analysis. The class given is cell-based. Summed up:
as §2

Data set [9] shares this test system. Description: Inhibition of EGFR exon 19 deletion mutant in human PC9 cells assessed as inhibition of ERK phosphorylation at P-p44/42 residue up to 1000 nmol/L after 6 hrs by Western blot analysis. The data set is classed as cell-based. Summed up: as §2
Data set [10] shares this test system. Description: Inhibition of EGFR exon 19 deletion mutant in human PC9 cells assessed as inhibition of AKT phosphorylation at S473 residue up to 1000 nmol/L after 6 hrs by Western blot analysis. The class given is cell-based. The method, boiled down:
as §2

Data set [11] has as its target T1, Epidermal growth factor receptor. The data set is described as follows: Inhibition of wild-type EGFR phosphorylation at Y1086 residue in human LoVo cells up to 1000 nmol/L after 6 hrs by Western blot analysis. The data set is classed as cell-based. Summed up: as §2
The target is the same in data set [12]. Description: Inhibition of wild-type EGFR in human LoVo cells assessed as inhibition of ERK phosphorylation at P-p44/42 residue up to 1000 nmol/L after 6 hrs by Western blot analysis. The data set is classed as cell-based. The method, boiled down:
as §2

For data set [13] the target is unchanged. The data set is described as follows: Inhibition of wild-type EGFR in human LoVo cells assessed as inhibition of AKT phosphorylation at S473 residue up to 1000 nmol/L after 6 hrs by Western blot analysis. The class given is cell-based. Summed up: as §2
Data set [14] deals with NCI-H1975. Description: Antitumor activity against human NCI-H1975 cells harboring L858R/T790M mutant xenografted in nude mouse at 5 mg/kg/day, ig administered once daily for 30 days measured every 2 days of dosing. The class given is functional, organism-based. The method, boiled down:
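Female nude mice (6–8 weeks) were injected subcutaneously in the right flank with NCI-H1975 cells (1 × 10^6/mouse). Once tumors reached about 150–200 mm3, mice were randomized (n = 10 per group). They were dosed intragastrically at 5 mg/kg/day for 30 consecutive days, or given vehicle DMSO/Cremophor-EL/PBS (1:1:8). Tumor length and width were measured by caliper every two days, and volume = width × width × length/2.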
On the technique in general: Xenograft models place foreign cells or tissue in a host animal.

The next data set relates to Mus musculus. The data set is described as follows: Toxicity in nude mouse assessed as effect on body weight at 5 mg/kg/day, ig administered once daily for 30 days. The data set is classed as organism-based. Particulars: in vivo, po, 720 h.

Broadly, the solubility is the dissolved amount per volume that the medium holds. By IC50 is commonly meant the concentration needed to halve the response being measured.

The structures appear in SMILES notation. Activity calls are given as the source filed them. The calls are words filed in the database; no cut-off is given here. Some results are limits rather than exact numbers.

Sequence of Epidermal growth factor receptor (Homo sapiens), P00533 [UNDEFINED MUTATION] (P00533 whole entry, looked up, stated change not applied): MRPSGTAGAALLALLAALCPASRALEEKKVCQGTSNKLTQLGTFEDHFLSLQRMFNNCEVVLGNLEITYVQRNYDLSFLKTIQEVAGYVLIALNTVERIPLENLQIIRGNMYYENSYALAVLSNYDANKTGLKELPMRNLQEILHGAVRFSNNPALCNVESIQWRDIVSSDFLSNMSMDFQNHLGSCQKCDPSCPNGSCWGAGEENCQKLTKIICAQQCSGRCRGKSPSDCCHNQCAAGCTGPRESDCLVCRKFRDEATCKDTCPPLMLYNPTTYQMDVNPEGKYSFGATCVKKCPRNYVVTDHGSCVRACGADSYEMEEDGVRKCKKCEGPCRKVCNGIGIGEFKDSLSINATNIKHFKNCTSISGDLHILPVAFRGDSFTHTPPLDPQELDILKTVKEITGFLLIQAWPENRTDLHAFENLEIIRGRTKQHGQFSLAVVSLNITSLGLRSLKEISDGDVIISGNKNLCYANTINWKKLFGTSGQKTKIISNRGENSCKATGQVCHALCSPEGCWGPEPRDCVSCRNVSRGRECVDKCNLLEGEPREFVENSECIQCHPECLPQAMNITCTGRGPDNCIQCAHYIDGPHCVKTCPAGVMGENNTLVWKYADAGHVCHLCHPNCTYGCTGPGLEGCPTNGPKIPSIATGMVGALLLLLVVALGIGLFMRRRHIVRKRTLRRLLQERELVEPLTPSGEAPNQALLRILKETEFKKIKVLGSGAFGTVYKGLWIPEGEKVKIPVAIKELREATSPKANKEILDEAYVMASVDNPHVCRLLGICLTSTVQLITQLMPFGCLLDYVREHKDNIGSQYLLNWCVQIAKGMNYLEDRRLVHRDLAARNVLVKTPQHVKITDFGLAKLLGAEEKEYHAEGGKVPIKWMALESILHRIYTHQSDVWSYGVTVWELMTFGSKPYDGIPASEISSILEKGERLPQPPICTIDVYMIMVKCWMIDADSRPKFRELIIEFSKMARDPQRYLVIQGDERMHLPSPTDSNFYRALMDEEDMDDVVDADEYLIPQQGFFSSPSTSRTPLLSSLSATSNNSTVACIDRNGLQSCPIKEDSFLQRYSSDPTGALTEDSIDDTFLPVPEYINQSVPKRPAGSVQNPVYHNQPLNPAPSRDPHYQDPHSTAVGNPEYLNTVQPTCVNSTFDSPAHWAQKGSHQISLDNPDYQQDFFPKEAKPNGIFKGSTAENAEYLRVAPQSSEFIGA
T1 sequence (P00533 whole entry): as the sequence (P00533 whole entry, looked up, stated change not applied) above

In [1], `C=CC(=O)Nc1cc(Nc2nccc(-c3cn(C)c4ccccc34)n2)c(OC)cc1N(C)CC[N+](C)(C)[O-]` showed a solubility greater than 10000 µg/mL. Besides, the concentration for half-maximal inhibition (IC50) was determined as 611 nM in the data set with NCI-H460; 16.1 nM in the data set with PC-9; 17.4 nM in the data set with NCI-H1975 [2]; 15100 nM in the data set with BEAS-2B; 318 nM in [3]; 6.4 nM in [4]. For the same compound, in the data set listed under Homo sapiens, the Ratio IC50 is 49.9. In addition, the inhibition entry in [5], in [6], in data set [7], in data set [8], in data set [9] and in data set [10] was “Active” throughout. In addition, the “inhibition (INH)” value in data set [11], in data set [12] and in [13] was “Not Active” throughout. For the same compound, the outcome in the data set on NCI-H1975 [14] was Active. In addition, the Activity result in the data set on Mus musculus is recorded as “Non-Toxic”.

In the case of `C=CC(=O)Nc1cc(Nc2nccc(-c3cn(C)c4ccc(F)cc34)n2)c(OC)cc1N(C)CC[N+](C)(C)[O-]`, the solubility in data set [1] is less than 100 µg/mL. Moreover, the IC50 with NCI-H460 was found to be 892 nM; in the data set on PC-9 it was 26.2 nM; in the data set with NCI-H1975 [2], 45.6 nM; in the data set with BEAS-2B, 15700 nM; in data set [3] it was 357 nM; in data set [4], 10.2 nM. In the data set listed under Homo sapiens, the Ratio IC50 amounted to 35. Besides, the inhibition result in data set [5], in data set [6], in [7], in data set [8], in data set [9] and in [10] was “Active” in each case. For the same compound, the “inhibition (INH)” value in data set [11], in [12] and in data set [13] was “Not Active” each time.

Take `C=CC(=O)Nc1cc(Nc2nccc(-c3cn(C)c4ccccc34)n2)c(OC)cc1N(C)CCN(C)C` [OSIMERTINIB]: the solubility in [1] is less than 100 µg/mL. In addition, the IC50 is 416 nM in the data set with NCI-H460, […] in the data set with PC-9, […] in the data set with NCI-H1975 [2] and 14900 nM with BEAS-2B.

The compound `C=CC(=O)Nc1cc(Nc2nccc(-c3cn(C)c4ccc(F)cc34)n2)c(OC)cc1N(C)CCN(C)C` came in with a solubility in [1] of less than 100 µg/mL. Besides, the 50% inhibitory concentration (IC50) in the data set with NCI-H460 amounted to 430 nM; in the data set with PC-9, 8.1 nM; with NCI-H1975 [2] it was 15.3 nM; in the data set with BEAS-2B it was 7900 nM; in data set [3], 166 nM; in data set [4], 4.9 nM. The Ratio IC50 in the data set listed under Homo sapiens came out at 34.3. Besides, the inhibition entry in data set [5], in data set [6], in data set [7], in data set [8], in data set [9] and in [10] was “Active” in each case. Besides, the “inhibition (INH)” value in [11], in [12] and in [13] was “Not Active” in each case.

`C=CC(=O)Nc1cc(Nc2nccc(-c3cn(C)c4c(F)cccc34)n2)c(OC)cc1N(C)CC[N+](C)(C)[O-]` came in with a solubility in data set [1] greater than 10000 µg/mL. Moreover, the half-inhibitory concentration (IC50) turned out to be 1140 nM in the data set on NCI-H460; 46.7 nM in the data set with PC-9; 89.9 nM with NCI-H1975 [2]; 28400 nM in the data set with BEAS-2B; 595 nM in data set [3]; 17.8 nM in [4]. For the same compound, in the data set filed under Homo sapiens, the Ratio IC50 is 33.4. The inhibition entry in data set [5], in data set [6], in data set [7], in data set [8], in [9] and in data set [10] was “Active” in each case. For the same compound, the “inhibition (INH)” value in data set [11], in data set [12] and in data set [13] was “Not Active” each time.

Compound `C=CC(=O)Nc1cc(Nc2nccc(-c3cn(C)c4c(F)cccc34)n2)c(OC)cc1N(C)CCN(C)C` had a solubility in data set [1] of less than 100 µg/mL. Further, the IC50 in the data set with NCI-H460 was determined as 875 nM; in the data set with PC-9, 20.5 nM; in the data set with NCI-H1975 [2] it was 32.9 nM; in the data set with BEAS-2B it was 15600 nM; in [3], 175 nM; in data set [4], 6 nM. Also, the Ratio IC50 in the data set filed under Homo sapiens turned out to be 29.2. Moreover, the inhibition result in data set [5], in data set [6], in data set [7], in data set [8], in data set [9] and in data set [10] was “Active” throughout. Moreover, the “inhibition (INH)” value in [11], in data set [12] and in data set [13] was “Not Active” each time.

The record behind these values is ChEMBL document CHEMBL4043110 (Bioorg Med Chem, 2017).
